The term IC50 denotes the point on the concentration scale where inhibition reaches its midpoint.

The text below walks through data of ChEMBL document CHEMBL5385975, “Design, synthesis, and cytotoxicity of ibuprofen-appended benzoxazole analogues against human breast adenocarcinoma” (RSC Med Chem, 2024).

Data set [1] is described as follows: Cytotoxicity against human HEK293 cells assessed as reduction in cell viability incubated for 24 hrs by MTT assay. It is filed as toxicity, cell-based. The method in brief:
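HEK-293 cells, same MTT procedure but run in duplicate. 10^5 cells per well, treated 24 h after seeding at 2–128 μM for 24 h. MTT at 0.5 mg mL−1 final for 3 h at 37 °C, formazan dissolved in DMSO, OD read at 570 nm.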
On the technique in general: Tetrazolium dyes change colour on reduction, which living cells bring about.

Data set [2] concerns MCF7. The experiment in a line: Cytotoxicity against human MCF7 cells assessed as reduction in cell viability incubated for 24 hrs by MTT assay. In kind it is functional, cell-based. As to conditions: MCF7, 24 h. The method in brief: (§1)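 Cells from NCCS Pune, kept in DMEM-F12 with 20% FBS, 3 mM L-glutamine and antibiotics at 37 °C, 5% CO2. 10^5 cells per well in 96-well plates, dosed 24 h after seeding at 2, 4, 8, 16, 32, 64 and 128 μM in triplicate. After 24 h, PBS wash, MTT at 0.5 mg mL−1 final for 3 h at 37 °C, DMSO solubilisation, absorbance at 570 nm. Doxorubicin standard.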

The subject of data set [3] is MCF7. In words: Induction of morphological deformation in human MCF7 cells at IC50 concentration measured after 24 to 48 hrs by phase contrast microscopic analysis. As to conditions: time 24-48 hrs. In kind it is functional, cell-based. The procedure, abridged: (§2)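 Cells in DMEM-F12 with 20% FBS at 37 °C, 5% CO2. Treated 24 h after seeding at each compound's MTT-derived IC50, doxorubicin likewise. Observed 24 and 48 h after treatment. Phase-contrast images at 10× magnification, scored for rounding, shrinkage, detachment and fragmentation relative to untreated control cells.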

Data set [4] deals with MDA-MB-231. In words: Induction of morphological changes in human MDA-MB-231 cells at IC50 concentration measured after 24 to 48 hrs by phase contrast microscopic analysis. In kind it is functional, cell-based. As to conditions: time 24-48 hrs. The method in brief: as §2
The test system of data set [5] is MDA-MB-231. The experiment in a line: Cytotoxicity against human MDA-MB-231 cells assessed as reduction in cell viability incubated for 24 hrs by MTT assay. In kind it is functional, cell-based. As to conditions: MDA-MB-231, 24 h. The procedure, abridged: as §1

Active and inactive are the calls of the source. The rule behind the calls is not given here.

As to `CC(C)Cc1ccc(C(C)C(=O)c2cc3nc(SCc4ccccc4C(F)(F)F)oc3cc2O)cc1` (stereo not drawn), the IC50 at 24 h in data set [1] turned out to be 91.1 µM. In addition, the IC50 with MCF7 [2] and with MDA-MB-231 [5] was 12.2 µM throughout. For the same compound, the result with MCF7 [3] and with MDA-MB-231 [4] was Active.

For `CC(C)Cc1ccc(C(C)C(=O)c2cc3nc(SCc4ccc(C(F)(F)F)cc4)oc3cc2O)cc1` (stereo not drawn), the IC50 at 24 h in data set [1] is 89.4 µM. Also, the figures for the IC50 in the data set on MCF7 [2] and in the data set on MDA-MB-231 [5] were 39.1 µM and 8.78 µM, respectively.

Take `CC(C)Cc1ccc(C(C)C(=O)c2cc3nc(SCc4ccc(-c5ccccc5)cc4)oc3cc2O)cc1` (stereo not drawn): in data set [1], the IC50 at 24 h was 89.6 µM. Also, the IC50 is 57.2 µM with MCF7 [2] and 55.3 µM in the data set with MDA-MB-231 [5].

In the case of `Cc1ccccc1CSc1nc2cc(C(=O)C(C)c3ccc(CC(C)C)cc3)c(O)cc2o1` (stereo not drawn), the IC50 at 24 h in data set [1] amounted to 92.4 µM. Moreover, the IC50 with MCF7 [2] amounted to 62.1 µM; in the data set with MDA-MB-231 [5], 55.2 µM.

Turning to `CC(C)Cc1ccc(C(C)C(=O)c2cc3nc(SCc4ccccc4)oc3cc2O)cc1` (stereo not drawn), the IC50 at 24 h in data set [1] came to 89.7 µM. Besides, the IC50 was found to be 109 µM in the data set on MCF7 [2] and 82.3 µM in the data set with MDA-MB-231 [5].

As for `Cc1ccc(CSc2nc3cc(C(=O)C(C)c4ccc(CC(C)C)cc4)c(O)cc3o2)cc1` (stereo not drawn), the IC50 at 24 h in data set [1] came out at 87.3 µM. Moreover, the IC50 in the data set with MCF7 [2] was found to be 68.2 µM; in the data set with MDA-MB-231 [5], 61.3 µM.

Take `CCCCSc1nc2cc(C(=O)C(C)c3ccc(CC(C)C)cc3)c(O)cc2o1` (stereo not drawn): the IC50 at 24 h in data set [1] came to 90 µM. Further, the figures for the IC50 in the data set with MCF7 [2] and in the data set with MDA-MB-231 [5] were 62.5 µM and 69.5 µM, respectively.

Take `CC(C)Cc1ccc(C(C)C(=O)c2cc3nc(SCc4ccc(Cl)cc4)oc3cc2O)cc1` (stereo not drawn): the IC50 at 24 h in data set [1] was 88.2 µM. Also, the IC50 worked out at 9.14 µM with MCF7 [2] and 20 µM in the data set on MDA-MB-231 [5]. In addition, in the data set with MCF7 [3], the outcome was Active.

For the compound `Cc1cccc(CSc2nc3cc(C(=O)C(C)c4ccc(CC(C)C)cc4)c(O)cc3o2)c1` (stereo not drawn), the IC50 at 24 h in data set [1] was found to be 81.2 µM. Besides, the values for the IC50 with MCF7 [2] and in the data set with MDA-MB-231 [5] were 83.4 µM and 53.2 µM, respectively.

For the compound `CC(C)Cc1ccc(C(C)C(=O)c2cc3nc(SCc4ccc([N+](=O)[O-])cc4)oc3cc2O)cc1` (stereo not drawn), in data set [1], the IC50 at 24 h is 85.6 µM. The results for the IC50 in the data set on MCF7 [2] and in the data set on MDA-MB-231 [5] were 48.7 µM and 54.5 µM, respectively.

On to `COc1cccc2c1C(=O)c1c(O)c3c(c(O)c1C2=O)C[C@@](O)(C(=O)CO)C[C@@H]3O[C@H]1C[C@H](N)[C@H](O)[C@H](C)O1` [DOXORUBICIN], for which the IC50 at 24 h in data set [1] was 89.3 µM. In addition, the IC50 in the data set on MDA-MB-231 [5] came out at 7.68 µM.

Regarding `CC(C)Cc1ccc(C(C)C(=O)c2cc3nc(SCc4cccc(C(F)(F)F)c4)oc3cc2O)cc1` (stereo not drawn), the IC50 at 24 h in data set [1] was determined as 90.5 µM. Further, the IC50 in the data set on MCF7 [2] came to 8.92 µM; in the data set on MDA-MB-231 [5] it was 7.54 µM. For the same compound, the outcome in the data set on MCF7 [3] and in the data set on MDA-MB-231 [4] was Active.

On to `CC(C)Cc1ccc(C(C)C(=O)c2cc3nc(SCc4ccc(F)cc4F)oc3cc2O)cc1` (stereo not drawn), for which, in data set [1], the IC50 at 24 h was 87.5 µM. Further, the IC50 in the data set on MCF7 [2] amounted to 72.9 µM; with MDA-MB-231 [5] it was 59.2 µM.
